A short description of data set [1]: Pro-oxidant effect on Fe(2+)/H2O2-induced deoxyribose degradation relative to control. The data set is classed as functional. In short, it runs like this:
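Deoxyribose degradation induced by Fe(II)/H2O2 in a medium of deoxyribose, phosphate buffer, EDTA and H2O2 with no enzymatic activity. Compounds tested from 1 to 50 µM.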

Data set [2] can be described thus: Solubility in 0.02 M sodium acetate buffer at pH 5.0. The data set is classed as physicochemical. The method, boiled down: (§1)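 Solubility in water and in buffers at pH 1.3, 5.0 and 7.4, determined by HPLC-UV peak areas correlated with known concentrations. Means of three experiments ± SD.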
The species entered for a further data set is Homo sapiens. The data set can be described thus: Stability in human plasma assessed as half life of hydrolysis.
The nature of data set [3]: Solubility in water. The data set is classed as physicochemical. The method, boiled down:
as §1

Data set [4] in a line: Chemical stability assessed as half life of hydrolysis in 0.02 M phosphate buffer at pH 7.4. Type of data set: physicochemical. The method, boiled down:
(§2)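 Chemical hydrolysis at 37 °C at pH 1.3, 5.0 and 7.4. Codrug concentration followed over time; Kobs and t1/2 taken by regression from slopes of semilogarithmic concentration–time plots. Means of three experiments ± SD.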

Data set [5] can be described thus: Partition coefficient, log P at pH 7.4 by saturation shake flask method. The data set is classed as physicochemical. The following applies: octanol/water. The method, boiled down: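 log P measured by saturation shake-flask in n-octanol/phosphate buffer, pH 7.4. Concentrations in each layer quantified by C18 reverse-phase HPLC-UV against known standards. Means of three experiments ± SD.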

A short description of data set [6]: Stability in rat plasma assessed as half life of hydrolysis. Type of data set: ADME, cell-free. The method, boiled down:
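Enzymatic hydrolysis at 37 °C in 80% human or rat plasma containing 20% 0.02 M phosphate buffer, pH 7.4, monitoring release of L-dopa. Fitted to first-order kinetics to give Kobs and t1/2. Means of three experiments ± SD.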

Data set [7] can be described thus: Solubility in 0.02 M phosphate buffer at pH 7.4. The data set is classed as physicochemical. The method, boiled down:
as §1

Data set [8] can be described thus: Solubility in 0.02 M hydrochloric acid buffer at pH 1.3. The data set is classed as physicochemical. The method, boiled down: as §1
Data set [9] is described as follows: Chemical stability assessed as half life of hydrolysis in 0.02 M sodium acetate buffer at pH 5.0. The data set is classed as physicochemical. The method, boiled down:
as §2

Data set [10] can be described thus: Chemical stability assessed as half life of hydrolysis in 0.02 M hydrochloric acid buffer at pH 1.3. The data set is classed as physicochemical. The method, boiled down: as §2
Data set [11] has as its system Rattus norvegicus. The data set can be described thus: Prolongation of plasma […] levels in Wistar rat at 184.79 mg/kg, po after 2 hrs. The data set is classed as functional. The method, boiled down:
(§3)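 Plasma L-dopa concentration–time profile in rats after oral administration, with sampling up to 8 h. Mean ± SE; each experiment in triplicate.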

Data set [12] relates to Rattus norvegicus. The data set can be described thus: Induction of sustained release of […] levels in Wistar rat striatum at 184.79 mg/kg, po after 12 hrs. The data set is classed as functional. In short, it runs like this: (§4)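 Oral dosing to rats at doses equimolar to L-dopa. Striatal L-dopa and dopamine measured over time by HPLC with electrochemical detection. Mean ± SE; each experiment in triplicate.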

In data set [13] the test system is Rattus norvegicus. The data set can be described thus: Antioxidant activity assessed as increase in glutathione peroxidase activity in Wistar rat plasma at 184.79 mg/kg, po after 1.5 hrs. The data set is classed as functional. In short, it runs like this:
(§5)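 Rats dosed by oral gavage; plasma SOD and GPx activities measured 1.5 h after administration, expressed as units/(g Hb). Mean ± SE of five experiments; P < 0.05 vs L-dopa-treated group.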

The subject of data set [14] is Rattus norvegicus. The data set can be described thus: Antioxidant activity assessed as decrease in SOD activity in Wistar rat plasma at 184.79 mg/kg, po after 1.5 hrs. The data set is classed as functional. In short, it runs like this:
as §5

Data set [15] relates to Rattus norvegicus. The data set can be described thus: Induction of sustained release of dopamine levels in Wistar rat striatum at 184.79 mg/kg, po after 12 hrs. The data set is classed as functional. The method, boiled down: as §4
Data set [16] deals with Rattus norvegicus. The data set can be described thus: Anxiolytic effect in Wistar rat assessed as […] in entries and time spent in open field center at 184.79 mg/kg, po after 1.5 hrs. The data set is classed as functional, organism-based. Also on record: dose 184.79 mg/kg.
A short description of data set [17]: Plasma concentration in Wistar rat at 65.46 mg/kg, po after 2 hrs. The data set is classed as ADME, organism-based. Further details: dose 65.46 mg/kg, route oral. In short, it runs like this:
as §3

Converted amounts (≈) assume the structure as drawn. The source made the active and inactive calls. The rule behind the calls is not given here.

The text below walks through data of ChEMBL document CHEMBL1139876, “Synthesis and study of L-dopa-glutathione codrugs as new anti-Parkinson agents with free radical scavenging properties” (J Med Chem, 2007).

In the case of `N[C@@H](CCC(=O)N[C@@H](CS)C(=O)NCC(=O)N[C@H](Cc1ccc(O)c(O)c1)C(=O)O)C(=O)O`, the outcome in data set [1] was inactive.
For `N[C@@H](CCC(=O)N[C@@H](CS)C(=O)NCC(=O)N[C@@H](Cc1ccc(O)c(O)c1)C(=O)O)C(=O)O`, the solubility (usually the concentration that dissolves in the medium under given conditions) in data set [2] was found to be 1670 µg/mL (≈ 3.43 mM); in data set [3] it was 1800 µg/mL (≈ 3.7 mM); in data set [7], 1930 µg/mL (≈ 3.97 mM); in data set [8], 2150 µg/mL (≈ 4.42 mM). For the same compound, the half-life (as a rule, how long it takes for the measured level to halve) is 0.252 h in the data set filed under Homo sapiens; 12.2 h in data set [4]; 2.7 min in [6]; 57.3 h in data set [9]; 28.1 h in data set [10]. Moreover, the logD (commonly lipophilicity at a set pH, counting ionised and neutral species) in data set [5] was 0.75.
For `N[C@H](Cc1ccc(O)c(O)c1)C(=O)N[C@@H](CCC(=O)N[C@@H](CS)C(=O)NCC(=O)O)C(=O)O`, the solubility in [2] turned out to be 690 µg/mL (≈ 1.42 mM); in data set [3], 320 µg/mL (≈ 0.658 mM); in data set [7], 460 µg/mL (≈ 0.946 mM); in data set [8], 550 µg/mL (≈ 1.13 mM). Further, the half-life in the data set listed under Homo sapiens is 0.222 h; in data set [4] it was 23.2 h; in [6] it was 4.1 min; in data set [9], 80.1 h; in data set [10], 40.4 h. Moreover, the logD in data set [5] is 0.8.
For the compound `COC(=O)[C@H](CCC(=O)N[C@@H](CS)C(=O)NCC(=O)N[C@@H](Cc1ccc(O)c(O)c1)C(=O)OC)NC(C)=O` [listing 1 of 2 here], the Activity was 105 µg/mL with Rattus norvegicus [11]; 40 pmol/mg in the data set with Rattus norvegicus [12]; 847.78 U/g.Hb with Rattus norvegicus [13]; 174.86 U/g.Hb in the data set on Rattus norvegicus [14]; 40 pmol/kg in the data set on Rattus norvegicus [15].
For `COC(=O)[C@H](CCC(=O)N[C@@H](CS)C(=O)NCC(=O)N[C@H](Cc1ccc(O)c(O)c1)C(=O)OC)NC(C)=O`, the outcome in the data set with Rattus norvegicus [16] was Active.
Take `N[C@@H](Cc1ccc(O)c(O)c1)C(=O)O` [LEVODOPA]: the Activity entry in data set [1] is “Dose-dependent effect”; with Rattus norvegicus [13], 795.6 U/g; in the data set with Rattus norvegicus [14], 203.4 U/g.Hb. In data set [17], this compound displayed a concentration at 2 h of 83 µg/mL.
As for `COC(=O)CNC(=O)[C@H](CS)NC(=O)CC[C@H](NC(=O)[C@@H](Cc1ccc(O)c(O)c1)NC(C)=O)C(=O)OC`, the outcome with Rattus norvegicus [16] was Active. Also, the solubility in data set [2] was 3840 µg/mL (≈ 6.9 mM); in data set [3], 7890 µg/mL (≈ 14.2 mM); in data set [7], 3990 µg/mL (≈ 7.17 mM); in data set [8], 2740 µg/mL (≈ 4.92 mM). For the same compound, the half-life in the data set filed under Homo sapiens was 0.0783 h; in [4], 15.1 h; in [6], 1.9 min; in [9], 69.3 h; in data set [10], 31 h. Besides, the Activity in the data set with Rattus norvegicus [11] was 85 µg/mL; in the data set on Rattus norvegicus [12], 40 pmol/mg; in the data set on Rattus norvegicus [13], 821 U/g.Hb; in the data set with Rattus norvegicus [14] it was 200.59 U/g; in the data set with Rattus norvegicus [15], 40 pmol/kg. The compound also yielded a logD in data set [5] of 0.94.
With `COC(=O)[C@H](CCC(=O)N[C@@H](CS)C(=O)NCC(=O)N[C@@H](Cc1ccc(O)c(O)c1)C(=O)OC)NC(C)=O` [listing 2 of 2 here], the solubility in data set [2] was 25500 µg/mL (≈ 45.8 mM); in data set [3], 27000 µg/mL (≈ 48.6 mM); in data set [7], 25600 µg/mL (≈ 46.1 mM); in [8] it was 35100 µg/mL (≈ 63.1 mM). Further, the half-life in the data set filed under Homo sapiens is 0.0533 h; in data set [4], 7.22 h; in [9] it was 40.8 h; in [10], 20.1 h. The compound also registered a logD in [5] of 0.89.
